# In the library only some 0.23% were active in any assay of this set; here they are far more common.
# Bim-Bfl-1 = human Bim-Bfl-1 interaction inhibition; Q16548; Bead-based flow cytometry, Bim-Bfl-1 binding inhibition; inhibition, % at 10 µM; 190,000 compounds, 0.12% hits;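 note: 0% = wells without compound plus tracer and 100% = blocker peptide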
# Rad51 HR inh = blocks human Rad51 in homologous recombination; Q06609; hRad51 DNA strand exchange, fluorescence dequenching; inhibition, % at 10 µM; 200,000 compounds, 0.085% hits; AID 1385;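 active = inhibition above 40% at the single screening dose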;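 note: 0% = DMSO control wells and 100% = blanks with heterologous ssDNA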
# Target sequence (Q06609 whole entry, looked up): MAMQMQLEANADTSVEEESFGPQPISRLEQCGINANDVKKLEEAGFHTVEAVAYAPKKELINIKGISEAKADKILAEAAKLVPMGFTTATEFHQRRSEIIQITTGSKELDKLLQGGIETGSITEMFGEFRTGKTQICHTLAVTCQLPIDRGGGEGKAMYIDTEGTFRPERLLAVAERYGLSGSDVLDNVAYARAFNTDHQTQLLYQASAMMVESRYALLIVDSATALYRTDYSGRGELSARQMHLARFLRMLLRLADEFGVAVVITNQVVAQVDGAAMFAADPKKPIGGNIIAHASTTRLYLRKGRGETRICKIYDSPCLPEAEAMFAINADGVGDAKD
#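 Test system: preformed human Rad51 ssDNA filaments. Compound dosing: single dose, 10 µM final compound. Incubation: filaments 15 min 37 °C, then compound 30 min. Technique: FRET fluorescence dequenching, excitation 485 nm, emission 520 nm. Read-out basis: percent inhibition from fluorescence, normalised to plate control and blank means. Benchmarks: plate controls and plate blanks.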
# Bcl-B Bim block = inhibitors of Bim-Bcl-B interaction, human; AID 951; 190,000 compounds, 0.073% hits; bead-based flow cytometry, Bim peptide-Bcl-B binding; inhibition, % at 10 µM; Q9HD36;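 note: 0% = tracer peptide without compound and 100% = reference inhibitor peptide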
# Bim-Bcl-2 = disrupts Bim peptide binding to human Bcl-2; inhibition, % at 10 µM; 190,000 compounds, 0.06% hits; Bead-based flow cytometry, Bim peptide-Bcl-2 binding; P10415; in the data active = inhibition above about 40%;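 note: 0% = no compound wells with probe peptide and 100% = reference peptide inhibitor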
# Bim-Bcl-XL = human Bim-Bcl-XL interaction inhibition. Q07817. Bim peptide-Bcl-XL binding, bead flow cytometry, fluorescence. inhibition, % at 10 µM. 190,000 compounds, 0.04% hits. AID 1007
# Bim-Bcl-W = human Bim-Bcl-W interaction inhibition | bead-based flow cytometry, Bim peptide-Bcl-W binding | Q92843 | 190,000 compounds, 0.02% hits | inhibition, % at 10 µM;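 note: 0% = bound tracer without compound and 100% = peptide blocker; higher means less fluorescent Bim peptide bound to Bcl-W beads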
# Starred values were filed as active, the others as inactive; i = inactive; . = no result shown. Cut-off read from the data, not from the text of the source, unless noted: active = inhibition above about 40%.
SMILES,Bim-Bfl-1,Rad51 HR inh,Bcl-B Bim block,Bim-Bcl-2,Bim-Bcl-XL,Bim-Bcl-W
O=C1c2ccccc2-c2onc3ccc(NCc4ccco4)c1c23,40*,i,41*,48*,76*,70*
COc1ccccc1NC(=O)Cn1cncc1-c1ccc([N+](=O)[O-])cc1,-10,.,-6,-7,0,0
CC(C)Cc1cc(-c2ccco2)c(C#N)c(N)n1,73*,-2,93*,90*,30,26
CCOc1cc(CNc2ccc(N3CCCC3)cc2)cc(Cl)c1OC,4,.,0,1,0,3
COc1ccc(N2C(=O)/C(=C/c3cccs3)NC2=S)cc1,45*,9,-28,2,-7,4
CSc1ccc(Cl)c(C(=O)Nc2ccc(C)cn2)c1,-3,2,-3,0,-3,0
O=C(Nc1ccc2nc(-c3ccco3)c(-c3ccco3)nc2c1)NC1CC1,50*,.,14,37,20,35
COc1ccccc1-n1c(-c2cc(-c3ccc(F)cc3)n[nH]2)n[nH]c1=S,38,4,24,44*,16,47*
CCOc1ccc2nc(NC(=O)C3=NN(c4ccccc4)C(=O)CC3)sc2c1,-4,10,0,1,0,0
CC[n+]1c(/C=C/C=C/N(C(C)=O)c2ccccc2)sc2ccccc21,9,-252,2,.,.,43*
Cc1ccc(NC(=O)COC(=O)C2(c3ccc(Cl)cc3)CCCC2)cc1,1,.,3,1,3,1
CCN1/C(=C/C=C/c2oc3ccc4ccccc4c3[n+]2CC)Oc2ccc3ccccc3c21,35,-394,0,8,45*,26
O=c1cc(-c2ccccc2Cl)oc2ccc([N+](=O)[O-])c(O)c12,0,60*,-2,3,-1,0
Cc1cc(C(=O)Nc2cccnc2)cs1,-13,77*,-7,-10,1,0
CCN1/C(=C/c2ccc3cc(C)ccc3[n+]2CC)Sc2cc(C)ccc21,1,-184,-25,6,2,4
CN1CCC(=NNC(=O)c2cn(-c3ccccc3)nc2-c2ccccc2)CC1,-3,7,-4,-4,-4,-4
COc1cc(/C=C2\CC/C(=C\c3cc(OC)c(O)c(OC)c3)C2=O)cc(OC)c1O,50*,-42,18,37,25,43*
N/C(=N\NC(=O)c1sccc1OCc1ccc(Cl)cc1Cl)c1ccccn1,-1,5,0,-1,-2,0
Cc1c(Cl)cccc1NC(=O)CSC(N)=O,1,3,2,2,1,0
Cc1nc(N2CCCCC2)sc1C(=O)c1ccc(Cl)c([N+](=O)[O-])c1,-2,6,-3,-3,-5,-3
Cc1ccc2cc(C)c(Sc3nnnn3-c3ccccc3)nc2c1,40*,3,23,26,42*,28
C#C[C@]1(O)CC[C@H]2[C@@H]3CCC4=Cc5oncc5C[C@]4(C)[C@H]3CC[C@@]21C,.,-2,.,.,.,.
O=C(Nc1nccs1)C1Cc2ccccc2CN1S(=O)(=O)c1ccc(F)cc1 (stereo unspecified),0,2,-2,-4,-2,-2
Cc1ccc(S(=O)(=O)c2cnc(-c3ccccc3)nc2N2CCN(C)CC2)cc1,-10,6,-4,-7,-4,-3
O=C(NCc1ccncc1)c1nc(-c2cccs2)no1,-2,12,-3,0,-2,-3
COC(=O)Cc1ccc(NC(=S)N2CCN(c3cccc(O)c3)CC2)cc1,2,6,50*,18,12,11
CCn1c(C)c(/C=N/Nc2nc3ccccc3s2)c2ccccc21,.,.,.,87*,23,21
COc1ccc(N2CCN(CCCNC(=O)CCCn3c(=O)[nH]c4ccsc4c3=O)CC2)cc1,30,.,67*,62*,1,4
Cc1cc(-c2csc(N)n2)c(C)n1C,20,-4,70*,36,21,30

# Source: PubChem (several laboratories)
